Measured values as given in ChEMBL document CHEMBL3763099, “Synthesis and evaluation of 1,7-diheteroarylhepta-1,4,6-trien-3-ones as curcumin-based anticancer agents” (Eur J Med Chem, 2016).

Columns and labels:
Assay type in all cases: functional
[1] = Cytotoxicity against human PC3 cells assessed as inhibition of cell viability at 10 uM after 3 days by trypan blue dye exclusion assay; conditions: PC-3, 72 h
Outline: (§1)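 Viable cells were counted by trypan blue exclusion on an automated analyzer. Viability was taken as treated/vehicle viable cell count. The inhibitory rate is the control percentage viability minus the treated percentage viability. Variation between replicate experiments was at most 5%.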

[2] = test system: HeLa; assay: Cytotoxicity against human HeLa cells assessed as inhibition of cell viability at 10 uM after 3 days by trypan blue dye exclusion assay; conditions: 72 h; outline: as §1
[3] = Cytotoxicity against human DU145 cells assessed as inhibition of cell viability at 1 uM after 3 days by trypan blue dye exclusion assay; conditions: DU-145, 72 h; outline: as §1
[4] = test system: LNCaP; assay: Cytotoxicity against human LNCAP cells assessed as inhibition of cell viability at 1 uM after 3 days by trypan blue dye exclusion assay; conditions: 72 h; outline: as §1
[5] = test system: LNCaP; assay: Cytotoxicity against human LNCAP cells assessed as inhibition of cell viability at 10 uM after 3 days by trypan blue dye exclusion assay; conditions: 72 h; outline: as §1
[6] = test system: HeLa; assay: Cytotoxicity against human HeLa cells assessed as inhibition of cell viability at 1 uM after 3 days by trypan blue dye exclusion assay; conditions: 72 h; outline: as §1
[7] = Cytotoxicity against human DU145 cells assessed as inhibition of cell viability at 10 uM after 3 days by trypan blue dye exclusion assay; conditions: DU-145, 72 h; outline: as §1
[8] = Cytotoxicity against human PC3 cells assessed as inhibition of cell viability at 1 uM after 3 days by trypan blue dye exclusion assay; conditions: PC-3, 72 h; outline: as §1

SMILES	inhibition at 10 µM [1] [%]	inhibition at 10 µM [2] [%]	inhibition at 1 µM [3] [%]	inhibition at 1 µM [4] [%]	inhibition at 10 µM [5] [%]	inhibition at 1 µM [6] [%]	inhibition at 10 µM [7] [%]	inhibition at 1 µM [8] [%]
CCCCn1ccnc1/C=C/C=C/C(=O)/C=C/c1nccn1CCCC	87	92	35	47	92	44	91	33
O=C(/C=C/C=C/c1cccnc1)/C=C/c1cccnc1	86	97	24	2	61	20	87	24
Cc1nc(C(F)(F)F)c(/C=C/C=C/C(=O)/C=C/c2sc(C)nc2C(F)(F)F)s1	88	96	13	37	92	12	80	24
O=C(/C=C/C=C/c1nccs1)/C=C/c1nccs1	86	94	2	28	80	11	65	28
CC(C)CCn1ccnc1/C=C/C=C/C(=O)/C=C/c1nccn1CCC(C)C	89	95	32	33	75	31	88	32
Cn1cc(Br)c(/C=C/C=C/C(=O)/C=C/c2nn(C)cc2Br)n1	91	95	42	38	63	52	86	25
Cc1cc(/C=C/C=C/C(=O)/C=C/c2cc(C)on2)no1	88	97	25	13	70	17	79	25
CC(C)CCn1c(/C=C/C=C/C(=O)/C=C/c2nc3ccccc3n2CCC(C)C)nc2ccccc21	93	97	21	15	60	53	97	58
CCn1ccnc1/C=C/C=C/C(=O)/C=C/c1nccn1CC	85	98	34	23	62	43	84	32
O=C(/C=C/C=C/c1ccncc1)/C=C/c1ccncc1	84	95	60	20	50	22	81	33
CCCCCCn1ccnc1/C=C/C=C/C(=O)/C=C/c1nccn1CCCCCC	85	98	34	31	76	32	86	11
O=C(/C=C/C=C/c1ccncc1F)/C=C/c1ccncc1F	84	94	36	31	66	26	81	19
Cn1ccnc1/C=C/C=C/C(=O)/C=C/c1nccn1C	83	93	21	41	55	18	66	35
CCCn1ccnc1/C=C/C=C/C(=O)/C=C/c1nccn1CCC	91	98	25	38	95	34	84	23
Cc1cccc(/C=C/C=C/C(=O)/C=C/c2cccc(C)n2)n1	91	94	12	50	57	40	75	35
CCCCCCCn1ccnc1/C=C/C=C/C(=O)/C=C/c1nccn1CCCCCCC	92	99	25	12	70	13	93	28
CCCCCn1ccnc1/C=C/C=C/C(=O)/C=C/c1nccn1CCCCC	86	95	43	44	94	39	88	36
O=C(/C=C/C=C/c1ccccn1)/C=C/c1ccccn1	20	24	11	0	7.2	21	37	17
CC(C)=CCn1ccnc1/C=C/C=C/C(=O)/C=C/c1nccn1CC=C(C)C	87	94	0	38	70	66	75	35
Cc1csc(/C=C/C=C/C(=O)/C=C/c2nc(C)cs2)n1	86	96	8	21	57	20	46	25
COc1cc(/C=C/C(=O)CC(=O)/C=C/c2ccc(O)c(OC)c2)ccc1O [CURCUMIN]	55	50	7	29	66	14	59	2.5
